# Active and inactive are the calls of the source. The calls are words filed in the database; no cut-off is given here.
# Test system: not listed separately
# Assay: Inhibition of quorum sensing system in Pseudomonas aeruginosa MH602 PlasB::gfp at 31.25 uM incubated for 15 hrs by GFP reporter gene assay
# Conditions: not given
# Procedure, shortened: (§1)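 Reporter strain P. aeruginosa PlasB::gfp (PAMH602) makes its own AHL; lasB promoter drives GFP-ASV. Cultures incubated with compound over 250–31.25 µM at 37 °C for 15 h, then GFP fluorescence read at 535 nm. QSI expressed as % relative to untreated PAMH602 negative control. Furanone positive control.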
row,SMILES,inhibition [%]
1,C=C1NC(=O)C=C1c1ccc(C(=O)O)cc1,19.6
2,C=C1C(c2ccc(Br)cc2)=CC(=O)N1c1ccccc1,22
3,C=C1C(c2ccc(Br)cc2)=CC(=O)N1c1ccc(F)cc1,9.23
4,C=C1C(c2ccccc2F)=CC(=O)N1Cc1ccccc1,27
5,C=C1NC(=O)C(C)=C1c1cccc(C(F)(F)F)c1,26.3
6,C=C1NC(=O)C=C1c1ccccc1Cl,37.8
7,C=C1NC(=O)C(C)=C1c1ccc(Cl)cc1,23.7
8,O=C1C=C(c2ccccc2F)/C(=C/Br)N1,61.5
9,C=C1NC(=O)C(C)=C1c1ccccc1F,28.8

# The remaining lines, values ahead:
row,inhibition [%],SMILES
1,19.6,C=C1NC(=O)C=C1c1ccccc1
2,26.9,COc1ccc(C2=CC(=O)NC2)cc1
3,31.7,O=C1C=C(c2ccccc2)CN1
4,24.7,O=C1C=C(c2ccsc2)CN1
5,56.8,O=C1C=C(c2ccccc2)/C(=C/Br)N1
6,38.2,O=C1C=C(c2ccc(Br)cc2)/C(=C/Br)N1

# Test system: Pseudomonas aeruginosa
# Assay: Inhibition of biofilm formation in Pseudomonas aeruginosa PAO1 at 250 uM incubated for 6 hrs by crystal violet staining based method
# Type: functional
# Conditions: not given
# Procedure, shortened: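 P. aeruginosa PA01 biofilm. Cultures grown with or without test compound for 6 h. Biofilm biomass quantified by crystal violet staining (OD550). % inhibition calculated relative to DMSO control.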
row,SMILES,inhibition
1,COc1ccc(C2=CC(=O)NC2)cc1,inactive
2,O=C1C=C(c2ccsc2)CN1,inactive

# Same assay, conditions: PAO1, 6 h
row,SMILES,inhibition at 250 µM [%]
1,C=C1NC(=O)C=C1c1ccccc1,47.6
2,C=C1NC(=O)C=C1c1ccc(C(=O)O)cc1,12.9
3,C=C1C(c2ccc(Br)cc2)=CC(=O)N1c1ccccc1,35.2
4,O=C1C=C(c2ccccc2)CN1,14.4
5,C=C1C(c2ccc(Br)cc2)=CC(=O)N1c1ccc(F)cc1,27.7

# Test system: not listed separately
# Assay: Inhibition of quorum sensing system in Pseudomonas aeruginosa MH602 PlasB::gfp at 125 uM incubated for 15 hrs by GFP reporter gene assay
# Conditions: not given
# Procedure, shortened: as §1
row,SMILES,inhibition [%]
1,C=C1NC(=O)C=C1c1ccc(C(=O)O)cc1,50.8
2,C=C1C(c2ccc(Br)cc2)=CC(=O)N1c1ccccc1,62
3,C=C1C(c2ccc(Br)cc2)=CC(=O)N1c1ccc(F)cc1,49.7
4,C=C1C(c2ccccc2F)=CC(=O)N1Cc1ccccc1,52.4
5,C=C1NC(=O)C(C)=C1c1cccc(C(F)(F)F)c1,47
6,C=C1NC(=O)C=C1c1ccccc1Cl,69.7
7,C=C1NC(=O)C(C)=C1c1ccc(Cl)cc1,38.2
8,O=C1C=C(c2ccccc2F)/C(=C/Br)N1,81.3
9,C=C1NC(=O)C(C)=C1c1ccccc1F,48.8

# Second part, the compound after the results:
row,inhibition [%],SMILES
1,59,C=C1NC(=O)C=C1c1ccccc1
2,48.5,COc1ccc(C2=CC(=O)NC2)cc1
3,60.8,O=C1C=C(c2ccccc2)CN1
4,49.3,O=C1C=C(c2ccsc2)CN1
5,77.8,O=C1C=C(c2ccccc2)/C(=C/Br)N1
6,53.9,O=C1C=C(c2ccc(Br)cc2)/C(=C/Br)N1

# Test system: not listed separately
# Assay: Inhibition of quorum sensing system in Pseudomonas aeruginosa MH602 PlasB::gfp at 250 uM incubated for 15 hrs by GFP reporter gene assay
# Conditions: not given
# Procedure, shortened: as §1
row,SMILES,inhibition [%]
1,C=C1NC(=O)C=C1c1ccc(C(=O)O)cc1,68
2,C=C1C(c2ccc(Br)cc2)=CC(=O)N1c1ccccc1,78.6
3,C=C1C(c2ccc(Br)cc2)=CC(=O)N1c1ccc(F)cc1,57.9
4,C=C1C(c2ccccc2F)=CC(=O)N1Cc1ccccc1,55.2
5,C=C1NC(=O)C(C)=C1c1cccc(C(F)(F)F)c1,47.2
6,C=C1NC(=O)C=C1c1ccccc1Cl,72
7,C=C1NC(=O)C(C)=C1c1ccc(Cl)cc1,47.7
8,O=C1C=C(c2ccccc2F)/C(=C/Br)N1,86.3
9,C=C1NC(=O)C(C)=C1c1ccccc1F,54.8

# More lines, now with the values ahead:
row,inhibition [%],SMILES
1,71.5,C=C1NC(=O)C=C1c1ccccc1
2,66.5,COc1ccc(C2=CC(=O)NC2)cc1
3,57.7,O=C1C=C(c2ccccc2)CN1
4,72.1,O=C1C=C(c2ccsc2)CN1
5,84.8,O=C1C=C(c2ccccc2)/C(=C/Br)N1
6,82.3,O=C1C=C(c2ccc(Br)cc2)/C(=C/Br)N1

# Test system: Pseudomonas aeruginosa
# Assay: Toxicity in Pseudomonas aeruginosa MH602 PlasB::gfp assessed as inhibition of bacterial growth at 62.5 uM incubated for 15 hrs by spectrophotometry
# Type: organism-based
# Conditions: MH602, 15 h, read-out: GI
row,SMILES,inhibition at 62.5 µM [%]
1,C=C1NC(=O)C=C1c1ccccc1,≤ 15
2,C=C1NC(=O)C=C1c1ccc(C(=O)O)cc1,≤ 15
3,COc1ccc(C2=CC(=O)NC2)cc1,≤ 15
4,C=C1C(c2ccc(Br)cc2)=CC(=O)N1c1ccccc1,≤ 15
5,O=C1C=C(c2ccccc2)CN1,≤ 15
6,C=C1C(c2ccc(Br)cc2)=CC(=O)N1c1ccc(F)cc1,≤ 15
7,O=C1C=C(c2ccsc2)CN1,≤ 15
8,C=C1C(c2ccccc2F)=CC(=O)N1Cc1ccccc1,≤ 15
9,O=C1C=C(c2ccccc2)/C(=C/Br)N1,15 to 30
10,C=C1NC(=O)C(C)=C1c1cccc(C(F)(F)F)c1,≤ 15
11,C=C1NC(=O)C=C1c1ccccc1Cl,≤ 15
12,C=C1NC(=O)C(C)=C1c1ccc(Cl)cc1,≤ 15
13,O=C1C=C(c2ccc(Br)cc2)/C(=C/Br)N1,15 to 30
14,O=C1C=C(c2ccccc2F)/C(=C/Br)N1,15 to 30
15,C=C1NC(=O)C(C)=C1c1ccccc1F,≤ 15

# Test system: Pseudomonas aeruginosa
# Assay: Toxicity in Pseudomonas aeruginosa MH602 PlasB::gfp assessed as inhibition of bacterial growth at 31.25 uM incubated for 15 hrs by spectrophotometry
# Type: organism-based
# Conditions: MH602, 15 h, read-out: GI
row,SMILES,inhibition at 31.25 µM [%]
1,C=C1NC(=O)C=C1c1ccccc1,≤ 15
2,C=C1NC(=O)C=C1c1ccc(C(=O)O)cc1,≤ 15
3,COc1ccc(C2=CC(=O)NC2)cc1,≤ 15
4,C=C1C(c2ccc(Br)cc2)=CC(=O)N1c1ccccc1,≤ 15
5,O=C1C=C(c2ccccc2)CN1,≤ 15
6,C=C1C(c2ccc(Br)cc2)=CC(=O)N1c1ccc(F)cc1,≤ 15
7,O=C1C=C(c2ccsc2)CN1,≤ 15
8,C=C1C(c2ccccc2F)=CC(=O)N1Cc1ccccc1,≤ 15
9,O=C1C=C(c2ccccc2)/C(=C/Br)N1,≤ 15
10,C=C1NC(=O)C(C)=C1c1cccc(C(F)(F)F)c1,≤ 15
11,C=C1NC(=O)C=C1c1ccccc1Cl,≤ 15
12,C=C1NC(=O)C(C)=C1c1ccc(Cl)cc1,≤ 15
13,O=C1C=C(c2ccc(Br)cc2)/C(=C/Br)N1,≤ 15
14,O=C1C=C(c2ccccc2F)/C(=C/Br)N1,≤ 15
15,C=C1NC(=O)C(C)=C1c1ccccc1F,≤ 15

# Test system: not listed separately
# Assay: Inhibition of quorum sensing system in Pseudomonas aeruginosa MH602 PlasB::gfp at 62.5 uM incubated for 15 hrs by GFP reporter gene assay
# Conditions: not given
# Procedure, shortened: as §1
row,SMILES,inhibition [%]
1,C=C1NC(=O)C=C1c1ccc(C(=O)O)cc1,33.6
2,C=C1C(c2ccc(Br)cc2)=CC(=O)N1c1ccccc1,39.2
3,C=C1C(c2ccc(Br)cc2)=CC(=O)N1c1ccc(F)cc1,34.5
4,C=C1C(c2ccccc2F)=CC(=O)N1Cc1ccccc1,47.5
5,C=C1NC(=O)C(C)=C1c1cccc(C(F)(F)F)c1,33.2
6,C=C1NC(=O)C=C1c1ccccc1Cl,58.3
7,C=C1NC(=O)C(C)=C1c1ccc(Cl)cc1,33.2
8,O=C1C=C(c2ccccc2F)/C(=C/Br)N1,75
9,C=C1NC(=O)C(C)=C1c1ccccc1F,31.7

# Second part, the compound after the results:
row,inhibition [%],SMILES
1,31.6,C=C1NC(=O)C=C1c1ccccc1
2,27.2,COc1ccc(C2=CC(=O)NC2)cc1
3,32.4,O=C1C=C(c2ccccc2)CN1
4,26.6,O=C1C=C(c2ccsc2)CN1
5,66.6,O=C1C=C(c2ccccc2)/C(=C/Br)N1
6,53.5,O=C1C=C(c2ccc(Br)cc2)/C(=C/Br)N1

# Test system: Pseudomonas aeruginosa
# Assay: Toxicity in Pseudomonas aeruginosa MH602 PlasB::gfp assessed as inhibition of bacterial growth at 250 uM incubated for 15 hrs by spectrophotometry
# Type: organism-based
# Conditions: MH602, 15 h, read-out: GI
row,SMILES,inhibition at 250 µM [%]
1,C=C1NC(=O)C=C1c1ccccc1,≤ 15
2,C=C1NC(=O)C=C1c1ccc(C(=O)O)cc1,≤ 15
3,COc1ccc(C2=CC(=O)NC2)cc1,≤ 15
4,C=C1C(c2ccc(Br)cc2)=CC(=O)N1c1ccccc1,15 to 30
5,O=C1C=C(c2ccccc2)CN1,≤ 15
6,C=C1C(c2ccc(Br)cc2)=CC(=O)N1c1ccc(F)cc1,≤ 15
7,O=C1C=C(c2ccsc2)CN1,≤ 15
8,C=C1C(c2ccccc2F)=CC(=O)N1Cc1ccccc1,≤ 15
9,O=C1C=C(c2ccccc2)/C(=C/Br)N1,> 30
10,C=C1NC(=O)C(C)=C1c1cccc(C(F)(F)F)c1,≤ 15
11,C=C1NC(=O)C=C1c1ccccc1Cl,≤ 15
12,C=C1NC(=O)C(C)=C1c1ccc(Cl)cc1,≤ 15
13,O=C1C=C(c2ccc(Br)cc2)/C(=C/Br)N1,> 30
14,O=C1C=C(c2ccccc2F)/C(=C/Br)N1,> 30
15,C=C1NC(=O)C(C)=C1c1ccccc1F,≤ 15

# Test system: Pseudomonas aeruginosa
# Assay: Toxicity in Pseudomonas aeruginosa MH602 PlasB::gfp assessed as inhibition of bacterial growth at 125 uM incubated for 15 hrs by spectrophotometry
# Type: organism-based
# Conditions: MH602, 15 h, read-out: GI
row,SMILES,inhibition at 125 µM [%]
1,C=C1NC(=O)C=C1c1ccccc1,≤ 15
2,C=C1NC(=O)C=C1c1ccc(C(=O)O)cc1,≤ 15
3,COc1ccc(C2=CC(=O)NC2)cc1,≤ 15
4,C=C1C(c2ccc(Br)cc2)=CC(=O)N1c1ccccc1,≤ 15
5,O=C1C=C(c2ccccc2)CN1,≤ 15
6,C=C1C(c2ccc(Br)cc2)=CC(=O)N1c1ccc(F)cc1,≤ 15
7,O=C1C=C(c2ccsc2)CN1,≤ 15
8,C=C1C(c2ccccc2F)=CC(=O)N1Cc1ccccc1,≤ 15
9,O=C1C=C(c2ccccc2)/C(=C/Br)N1,> 30
10,C=C1NC(=O)C(C)=C1c1cccc(C(F)(F)F)c1,≤ 15
11,C=C1NC(=O)C=C1c1ccccc1Cl,≤ 15
12,C=C1NC(=O)C(C)=C1c1ccc(Cl)cc1,≤ 15
13,O=C1C=C(c2ccc(Br)cc2)/C(=C/Br)N1,> 30
14,O=C1C=C(c2ccccc2F)/C(=C/Br)N1,> 30
15,C=C1NC(=O)C(C)=C1c1ccccc1F,≤ 15

# Reference: ChEMBL document CHEMBL4316620, “Dihydropyrrolones as bacterial quorum sensing inhibitors” (Bioorg Med Chem Lett, 2019)
